Experimental data: ChEMBL document CHEMBL1156792, “Application of the dipeptidyl peptidase IV (DPPIV/CD26) based prodrug approach to different amine-containing drugs” (J Med Chem, 2010)
pEC50, pIC50: −log10 of the molar value. Converted amounts (≈) assume the structure as drawn. Peptide text beside a SMILES is read from it. * marks the point of attachment. X2 = OC[C@H]1O[C@@H](n2cnc3c(N*)ncnc32)[C@@H](O)[C@@H]1O; X1 = O=c1nc(N*)ccn1[C@@H]1O[C@H](CO)[C@@H](O)[C@@H]1O

Key:
Human alphaherpesvirus 1 [1] = assay: Antiviral activity against HSV1 KOS infected in HEL cells assessed as inhibition of virus-induced cytopathicity; format: functional, organism-based; conditions: Human alphaherpesvirus 1, KOS
In short: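 HEL cell cultures in 96-well plates were infected with HSV-1 (KOS) at 100 CCID₅₀/mL in the presence or absence of compound.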

Dipeptidyl peptidase 4 = Dipeptidyl peptidase 4 (Homo sapiens, UniProt P27487); assay: Inhibition of human DPP4 from human Caco-2 cells; format: cell-based
Dipeptidyl peptidase 4, sequence (P27487 whole entry): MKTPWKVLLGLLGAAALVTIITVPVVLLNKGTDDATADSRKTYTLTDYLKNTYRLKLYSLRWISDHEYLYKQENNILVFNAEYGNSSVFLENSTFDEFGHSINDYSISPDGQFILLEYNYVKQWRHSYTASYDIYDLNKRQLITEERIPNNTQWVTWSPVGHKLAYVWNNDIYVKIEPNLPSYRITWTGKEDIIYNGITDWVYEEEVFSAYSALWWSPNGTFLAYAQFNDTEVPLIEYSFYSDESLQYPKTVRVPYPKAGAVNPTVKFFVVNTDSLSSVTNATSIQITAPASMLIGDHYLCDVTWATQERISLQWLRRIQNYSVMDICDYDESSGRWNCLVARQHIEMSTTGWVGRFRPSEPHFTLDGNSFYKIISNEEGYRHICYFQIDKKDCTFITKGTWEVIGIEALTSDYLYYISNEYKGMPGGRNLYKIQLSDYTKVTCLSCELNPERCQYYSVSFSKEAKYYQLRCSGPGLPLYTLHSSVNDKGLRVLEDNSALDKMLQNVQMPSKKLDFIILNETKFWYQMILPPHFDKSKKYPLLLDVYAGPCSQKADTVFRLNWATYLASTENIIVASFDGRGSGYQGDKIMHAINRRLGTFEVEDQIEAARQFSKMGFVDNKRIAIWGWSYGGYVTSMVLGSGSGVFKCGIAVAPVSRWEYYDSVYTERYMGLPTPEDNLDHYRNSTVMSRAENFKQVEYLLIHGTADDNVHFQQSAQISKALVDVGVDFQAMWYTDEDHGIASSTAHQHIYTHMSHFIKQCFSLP

Human alphaherpesvirus 1 [2] = assay: Antiviral activity against HSV1 KOS infected in HEL cells assessed as inhibition of virus-induced cytopathicity in presence of vildagliptin; format: functional, organism-based; conditions: Human alphaherpesvirus 1, KOS
In short: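 HEL cells were infected with HSV-1 (KOS) at 100 CCID₅₀/mL with compound. The CD26 inhibitor vildagliptin (20 μM) was added once at the start of infection.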

Vaccinia virus [3] = assay: Antiviral activity against Vaccinia virus Lederle infected in HEL cells assessed as inhibition of virus-induced cytopathicity; format: functional, organism-based; conditions: Orthopoxvirus vaccinia
Vaccinia virus [4] = assay: Antiviral activity against Vaccinia virus Lederle infected in HEL cells assessed as inhibition of virus-induced cytopathicity in presence of vildagliptin; format: functional, organism-based; conditions: Orthopoxvirus vaccinia
HeLa = assay: Cytotoxicity against human HeLa cells assessed as inhibition of cell proliferation after 48 hrs; format: functional, cell-based
CCRF-CEM = assay: Cytotoxicity against human CEM cells assessed as inhibition of cell proliferation after 48 hrs; format: functional, cell-based
L1210 = assay: Cytotoxicity against mouse L1210 cells assessed as inhibition of cell proliferation after 48 hrs; format: functional, cell-based; conditions: L1210, 48 h
In short: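 L1210 cells were seeded at (5–7.5) × 10⁴ cells/well in 200 μL wells with compound. Cell number was counted by Coulter counter after 48 h. IC₅₀ is the concentration inhibiting proliferation by 50%.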

[5] = Solubility in water; format: physicochemical
In short: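 Excess solid was suspended in deionized water, sonicated 10 min at room temperature, equilibrated overnight at room temperature and centrifuged. Supernatant was diluted into a five-point standard curve range. Concentration came from HPLC peak area against a DMSO-dissolved standard of known concentration.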

[6] = tested on: Human immunodeficiency virus 1; assay: Antiviral activity against HIV1 3B infected in human CEM cells assessed as inhibition of virus-induced cytopathicity; format: functional, organism-based; conditions: Human immunodeficiency virus 1, 3B, CCRF-CEM
In short: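 CEM cells (~4.5 × 10⁵/mL) were infected with HIV-1 IIIB at 100 CCID₅₀/mL and exposed to compound dilutions (final 0.62–2000 μM) at 37 °C. Giant cell formation was scored microscopically after 4–5 days. EC₅₀ is the concentration preventing syncytium formation by 50%.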

[7] = Stability assessed as 6-aminoquinoline formation in human recombinant CD26 measured within 4 hrs; format: ADME
In short: (§1)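 Prodrug (50 μM) in PBS with 0.1% DMSO was incubated at 37 °C with purified CD26 (1.5 mU) or 20% human or bovine serum in PBS. Samples taken at time points were quenched in cold methanol on ice, centrifuged at 4 °C and analyzed by RP-8 HPLC. Buffer A was 50 mM NaH₂PO₄ with 5 mM heptanesulfonic acid, pH 3.2; buffer B was acetonitrile.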

Serum [8] = assay: Stability in 20 % bovine serum assessed as 6-aminoquinoline formation within 4 hrs; format: ADME, cell-free, Bos taurus; conditions: cattle; in short: as §1
Serum [9] = assay: Stability in 20 % human serum assessed as 6-aminoquinoline formation within 4 hrs; format: ADME, cell-free; in short: as §1
Serum [10] = assay: Stability in 20 % human serum assessed as 6-aminoquinoline formation after 2 hrs; format: ADME, cell-free; in short: as §1
Serum [11] = assay: Stability in 20 % bovine serum assessed as 6-aminoquinoline formation after 2 hrs; format: ADME, cell-free, Bos taurus; conditions: cattle; in short: as §1

Structure (SMILES): Nc1ncnc2c1ncn2[C@@H]1O[C@H](CO)[C@@H](O)[C@@H]1O [VIDARABINE]
- pEC50 (Human alphaherpesvirus 1 [1]): 4.46
- pIC50 (Dipeptidyl peptidase 4): 7.21
- pEC50 (Human alphaherpesvirus 1 [2]): 4.38
- pEC50 (Vaccinia virus [3]): 5.08
- pEC50 (Vaccinia virus [4]): 5.00

Structure (SMILES): CC(C)[C@H](N)C(=O)N[C@@H](C)C(=O)N[C@H](C(=O)N1CCC[C@H]1C(=O)Nc1ccn([C@@H]2O[C@H](CO)[C@@H](O)[C@@H]2O)c(=O)n1)C(C)C (H-VAVP-X1)
- pIC50 (HeLa): 6.25
- pIC50 (CCRF-CEM): 7.30
- pIC50 (L1210): 7.09

Structure (SMILES): CC(C)[C@H](N)C(=O)N1CCC[C@H]1C(=O)Nc1ccc2ncccc2c1
- solubility [5]: 33.2 mg/mL (≈ 97.5 mM)

Structure (SMILES): CC(C)(C)[Si](C)(C)OC[C@H]1O[C@@H](n2ccc(N)nc2=O)[C@@H](O)[C@@H]1O[Si](C)(C)C(C)(C)C
- pEC50 [6]: 7.15

Structure (SMILES): CC(C)[C@H](N)C(=O)N1CCC[C@H]1C(=O)N[C@H](C(=O)N1CCC[C@H]1C(=O)Nc1ccn([C@@H]2O[C@H](CO)[C@@H](O)[C@@H]2O)c(=O)n1)C(C)C (H-VPVP-X1)
- pIC50 (HeLa): 6.20
- Activity [7]: 80%
- pIC50 (CCRF-CEM): 7.24
- pIC50 (L1210): 7.00
- Activity (Serum [8]): 80%
- Activity (Serum [9]): 80%

Structure (SMILES): Nc1ccc2ncccc2c1
- solubility [5]: 7.01 mg/mL (≈ 48.6 mM)

Structure (SMILES): Cc1cn([C@@H]2O[C@H](CO[Si](C)(C)C(C)(C)C)[C@@]3(OS(=O)(=O)C=C3N)[C@H]2O[Si](C)(C)C(C)(C)C)c(=O)nc1NC(=O)[C@@H]1CCCN1C(=O)[C@@H](NC(=O)[C@@H]1CCCN1C(=O)[C@@H](N)C(C)C)C(C)C
- Activity (Serum [10]): 20%
- Activity (Serum [11]): 40%

Structure (SMILES): Nc1ccn([C@@H]2O[C@H](CO)[C@@H](O)[C@@H]2O)c(=O)n1 [CYTARABINE]
- pIC50 (HeLa): 6.59

Structure (SMILES): N[C@@H](CC(=O)O)C(=O)N1CCC[C@H]1C(=O)Nc1ccc2ncccc2c1
- solubility [5]: 47.8 mg/mL (≈ 134 mM)

Structure (SMILES): CC(C)[C@H](N)C(=O)N1CCC[C@H]1C(=O)N[C@H](C(=O)N1CCC[C@H]1C(=O)Nc1ncnc2c1ncn2[C@@H]1O[C@H](CO)[C@@H](O)[C@@H]1O)C(C)C (H-VPVP-X2)
- solubility [5]: 34.7 mg/mL (≈ 52.7 mM)
- pEC50 (Human alphaherpesvirus 1 [1]): 4.27
- pEC50 (Human alphaherpesvirus 1 [2]): 3.62
- pEC50 (Vaccinia virus [3]): 4.80
- pEC50 (Vaccinia virus [4]): 3.87
